The nature of data set [1]: Time during which drug concentration exceed invitro IC50 for TYK2 in mouse whole blood assessed as decrease in IFNalpha-induced STAT1 phosphorylation in C57BL/6 mouse at 15 mg/kg, po via gavage bid for 9 days with first dose given prior to first IL23 challenge and twice a day thereafter. Format: ADME, organism-based. The settings on record: in vivo, 216 h. In short, it runs like this: (§1)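 Drug levels were measured in the animals of the IL-23 acanthosis study, dosed orally twice daily. The duration was the time, in hours, that levels stayed at or above the in vitro mouse whole blood IC50 for IFNα-induced pSTAT1.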

The next data set deals with T1, Cytochrome P450 1A2 (Homo sapiens, UniProt P05177).
T1 sequence (P05177 whole entry): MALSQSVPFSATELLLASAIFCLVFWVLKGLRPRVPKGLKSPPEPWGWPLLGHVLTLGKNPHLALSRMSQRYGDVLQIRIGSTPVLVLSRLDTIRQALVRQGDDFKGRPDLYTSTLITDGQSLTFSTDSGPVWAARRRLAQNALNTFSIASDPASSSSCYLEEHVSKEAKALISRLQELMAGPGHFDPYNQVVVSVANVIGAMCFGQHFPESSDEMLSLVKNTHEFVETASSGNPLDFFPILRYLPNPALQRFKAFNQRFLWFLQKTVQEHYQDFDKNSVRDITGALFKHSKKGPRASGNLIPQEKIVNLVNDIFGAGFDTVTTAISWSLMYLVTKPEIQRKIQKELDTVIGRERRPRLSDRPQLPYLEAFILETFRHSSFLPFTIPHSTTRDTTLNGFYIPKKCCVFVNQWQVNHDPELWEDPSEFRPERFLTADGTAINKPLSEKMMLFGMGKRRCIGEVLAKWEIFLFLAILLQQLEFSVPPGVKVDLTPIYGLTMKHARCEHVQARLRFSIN
Briefly: Inhibition of CYP1A2 (unknown origin). In kind it is ADME. An outline of the steps:
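Inhibition of CYP1A2, 2C9, 2C19, 2D6 and 3A4, read out as IC50. The highest concentration tested was 40 μM.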

Data set [2] can be described thus: Metabolic stability in rabbit liver microsomes assessed as half life. In kind it is ADME, Oryctolagus cuniculus, Microsome. In short, it runs like this: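 Liver microsomes from human, rat, mouse, dog, cynomolgus monkey and rabbit were incubated with compound. Stability is reported as half-life (T1/2, min). Values are means of at least three separate experiments.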
A general note: Liver microsomes are vesicles of endoplasmic reticulum, rich in cytochrome P450 enzymes.

Data set [3] is described as follows: Cmax in C57BL/6 mouse at 10 mg/kg, po. Set-up: dose 10 mg/kg, route oral. Particulars: in vivo. In kind it is ADME, organism-based. An outline of the steps: (§2)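 Oral PK: single dose of 10 mg/kg as a solution in ethanol/TPGS/PEG 300 (5:5:90) given to mouse, dog and monkey. Cmax (μM), AUC (μM × h) and bioavailability F (%) were derived, with F taken against the iv arm.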

Data set [4] can be described thus: Time during which drug concentration exceed invitro IC50 for TYK2 in mouse whole blood assessed as decrease in IFNalpha-induced STAT1 phosphorylation in C57BL/6 mouse at 30 mg/kg, po via gavage bid for 9 days with first dose given prior to first IL23 challenge and twice a day thereafter. Format: ADME, organism-based. Particulars: in vivo, 216 h. In short, it runs like this:
as §1

Data set [5] is described as follows: Protein binding in human assessed as unbound fraction. In kind it is ADME.
A short description of data set [6]: Cmax in dog at 10 mg/kg, po. In kind it is ADME, organism-based, Canis lupus familiaris. Set-up: dose 10 mg/kg, route oral. Particulars: in vivo. In short, it runs like this: as §2

Structures are written as SMILES. Where only a bound is given, the exact number is not on record here.

Here are results for one compound from ChEMBL document CHEMBL4376812 (J Med Chem, 2019).

A word on the IC50: it is the concentration that inhibits the measured activity by half. The term half-life denotes the time needed for the level to fall by half in the phase considered. The term Cmax denotes the highest concentration seen after dosing. For orientation: fraction unbound means the share of the substance not bound to proteins or other matrix. Consider `[2H]C([2H])([2H])NC(=O)c1nnc(NC(=O)C2CC2)cc1Nc1cccc(-c2ncn(C)n2)c1OC` [DEUCRAVACITINIB], for which the “T>IC50” value in data set [1] amounted to 21 h; in data set [4], 24 h. The same compound gave an IC50 against Cytochrome P450 1A2 of over 40 µM. Besides, the half-life in data set [2] is over 2 h. The maximum concentration (Cmax) turned out to be 7.5 µM in data set [3] and 6.9 µM in data set [6]. Also, the fraction unbound in data set [5] was determined as 0.13.
